# Measurements reported in ChEMBL document CHEMBL4680098, “Next-Generation Reduction Sensitive Lipid Conjugates of Tenofovir: Antiviral Activity and Mechanism of Release” (J Med Chem, 2016).
# Counter-ions that a name gives are not always drawn.
# Legend:
# [1] = Stability in PBS buffer at pH 7.4 assessed as compound decomposition by LC-MS analysis; assay type: physicochemical
# How it was run: (§1)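 Freshly prepared buffer (3.0 ml) was equilibrated at 37.4 ± 0.2 °C with DTT at ~0.1 M and stirred 10 min. Compound stock in water/MeOH was then added. Aliquots were taken from 0 min to 24 h, with shorter intervals where needed, diluted to 1025 µL with H₂O/MeOH/HCOOH (75:25:0.1) and analysed by LC-MS.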
# [2] = Stability in aqueous carbonate/bicarbonate buffer at pH 10.16 assessed as compound decomposition measured within 8 mins by LC-MS analysis; assay type: physicochemical; conditions: read-out: Drug degradation; how it was run: as §1
# [3] = Stability in aqueous carbonate/bicarbonate buffer at pH 9.19 assessed as compound decomposition by LC-MS analysis; assay type: physicochemical; how it was run: as §1
# [4] = Cytotoxicity in uninfected human PBMC assessed as reduction in cell viability by XTT assay; assay type: tissue-based
# How it was run: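 Fresh HIV/HBV-negative human PBMCs isolated by Ficoll-Hypaque and stimulated 48-72 h with 2 µg/mL PHA-P, then kept in RPMI 1640 with 15% FBS and IL-2. Plates were set up as for the anti-HIV assay but without virus, with compound up to 100 μM in log dilutions, for 7 days. Viability read by XTT at 450/650 nm, in triplicate.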
# [5] = test system: HepG2; experiment: (§2) Cytotoxicity in uninfected human hepG2 assessed as reduction in cell viability by XTT assay; assay type: cell-based; conditions: hepg2
# How it was run: (§3)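 Uninfected cells were plated and treated as in the anti-HBV plate: six ten-fold compound dilutions, 6 days at 37°C in 5% CO₂, medium renewed day 3. The monolayer was stained with XTT on day 6 and read at 450/650 nm, in triplicate.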
# [6] = test system: Hepatitis B virus; experiment: Antiviral activity against HBV infected in human HepG2 assessed as reduction in viral replication incubated for 6 days by real time Q-PCR analysis; assay type: functional, organism-based; conditions: HepG2, 144 h
# How it was run: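 Cells seeded at 1x10⁴/well, held 24 h at 37°C in 5% CO₂. Six ten-fold serial compound dilutions in RPMI1640 with 10% FBS were added in triplicate; medium-only wells served as virus controls. Cultured 6 days; medium with compound renewed on day 3. Day-6 supernatant diluted in buffer containing 40 μg/ml sheared salmon sperm DNA, boiled 15 min, then qPCR; HBV DNA copies interpolated from standard curve.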
# [7] = Stability in glycine/HCl buffer at pH 2.0 assessed as compound decomposition by LC-MS analysis; assay type: physicochemical; how it was run: as §1
# [8] = test system: Human immunodeficiency virus 1; experiment: Antiviral activity against HIV1 infected in human PBMC assessed as reduction in viral replication incubated for 7 days by radioactive incorporation polymerization assay based reverse transcriptase activity detection method; assay type: functional, organism-based; conditions: Human immunodeficiency virus 1, PBMC, 168 h
# How it was run: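 Fresh donor PBMCs (HIV/HBV negative) were isolated on Ficoll-Hypaque and stimulated 48-72 hr with PHA-P. They were then kept in RPMI 1640 with 15% FBS and IL-2, and used 72 hr after stimulation at 1×10^6 cells/ml. Compounds were tested up to 100 μM in five serial logarithmic dilutions. Infection used 50-150 TCID₅₀ per well (MOI ~0.002), in triplicate, with supernatant RT activity read at day 7.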
# [9] = Therapeutic index, ratio of CC50 for uninfected human PBMC to EC50 for HIV1 infected in human PBMC; assay type: toxicity; conditions: PBMC (uninfected for CC50, HIV-1 infected for EC50)
# [10] = Aqueous solubility of compound; assay type: physicochemical; conditions: buffer
# [11] = Stability in pH 11.56 buffer assessed as compound decomposition measured up to 350 mins at 37 degC by LC-MS analysis; assay type: physicochemical; conditions: pH 11.56, 350 min
# [12] = Stability in pH 2.0 buffer assessed as compound decomposition measured up to 350 mins at 37 degC by LC-MS analysis; assay type: physicochemical; conditions: pH 2, 350 min
# [13] = Stability in pH 9.2 buffer assessed as compound decomposition measured up to 350 mins at 37 degC by LC-MS analysis; assay type: physicochemical; conditions: pH 9.2, 350 min
# [14] = Therapeutic index, ratio of CC50 for uninfected human HepG2 cells to EC50 for HBV infected in human HepG2 cells; assay type: toxicity, cell-based
# [15] = as §2; assay type: cell-based; conditions: uninfected HepG2 cells; how it was run: as §3
# [16] = Retention time in PBS buffer at pH 7.4 using compound 6 by LC-MS analysis; assay type: physicochemical
Structure (SMILES),CC50 ([4]; pbmc),CC50 [5],EC50 [6],EC50 [8],selectivity ratio [9],selectivity ratio [14],other results
C[C@H](Cn1cnc2c(N)ncnc21)OCP(=O)(O)OCCS,> 100 µM,> 100 µM,41900 nM,–,–,–,Stabilty [1]: Stable; degraded at 8 min [2]: 100%; Stabilty [3]: Unstable; Stabilty [7]: Stable
CCCCCCCCCCCCCCCCSSCCOP(=O)(O)CO[C@H](C)Cn1cnc2c(N)ncnc21,–,> 25 µM,20 nM,0.65 nM,22000,–,solubility [10]: Insoluble
CCCCCCCCCCCCCCCCSSc1ccccc1COP(=O)(O)CO[C@H](C)Cn1cnc2c(N)ncnc21,17.2 µM,17.5 µM,4480 nM,–,–,–,–
C[C@H](Cn1cnc2c(N)ncnc21)OCP(=O)(O)OCCCCS,> 100 µM,> 100 µM,> 100000 nM,–,–,–,Stabilty [11]: Stable; Stabilty [12]: Stable; Stabilty [13]: Stable
CCCCCCCCCCCCCCCCSSCCCCOP(=O)(O)CO[C@H](C)Cn1cnc2c(N)ncnc21,> 50 µM,> 50 µM,248 nM,< 0.5 nM,> 100000,–,solubility [10]: Insoluble
CCCCCCCCCCCCCCCCSSCc1ccccc1COP(=O)(O)CO[C@H](C)Cn1cnc2c(N)ncnc21,15.9 µM,32.5 µM,152 nM,< 0.5 nM,–,214,–
CCCCCCCCCCCCSSCCCCCCOP(=O)(O)CO[C@H](C)Cn1cnc2c(N)ncnc21,–,–,1050 nM,7 nM,> 7000,> 47,CC50 ([4]; uninfected PBMC): > 50 µM; CC50 [15]: > 50 µM
C[C@H](Cn1cnc2c(N)ncnc21)OCP(=O)(O)O [TENOFOVIR ANHYDROUS],> 100 µM,–,–,320 nM,–,–,Retention_time [16]: 0.66 min
CC(C)OC(=O)OCOP(=O)(CO[C@H](C)Cn1cnc2c(N)ncnc21)OCOC(=O)OC(C)C [TENOFOVIR DISOPROXIL FUMARATE],–,64.5 µM,340 nM,4.5 nM,9500,190,–
